According to ChEMBL document CHEMBL3865810, “4-Aminoquinoline derivatives: Synthesis, in vitro and in vivo antiplasmodial activity against chloroquine-resistant parasites” (Eur J Med Chem, 2016):
≈ marks a conversion by molar mass, not a printed value. Calls of active or inactive are those of the source. The calls are words filed in the database; no cut-off is given here.

Key:
[1] = test system: Plasmodium falciparum; assay: Antiplasmodial activity against erythrocytic stage of chloroquine/pyrimethamine/cycloguanil resistant-Plasmodium falciparum FCR3 after 48 hrs by [3H]-hypoxanthine incorporation assay; type: functional; settings: FCR-3/Gambia
Procedure, shortened: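 FCR3 P. falciparum, resistant to CQ (100 ng/mL) and pyrimethamine (15 nM), was synchronized to rings and grown at 1% parasitemia and 2% haematocrit in group O erythrocytes. Medium was RPMI 1640 with Albumax II, at 37 °C under 2% O2/5.5% CO2. Cells were exposed for 48 h to serial dilutions from 0.05 to 2x10^-6 mg/ml. Read-out was [3H]-hypoxanthine incorporation, in triplicate, two independent assays. IC50 came from dose-response curves.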

[2] = Cytotoxicity against human HuH7 cells after 72 hrs by MTT assay; type: toxicity, cell-based, Huh-7
Procedure, shortened: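 Huh-7 human hepatocellular carcinoma cells, 4 × 10^3 per well in DMEM with 10% FBS and 1% penicillin-streptomycin-glutamine. Exposed to eight 2-fold dilutions spanning 100 to 0.78 µg/mL for 72 h. MTT added for 2-4 h, then detergent solubilization for 2 h in the dark at room temperature; absorbance read at 570 nm. CC50 is the mean of at least two experiments run in duplicate.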

[3] = Therapeutic index, ratio of LD50 for BALB/c mouse to ED50 for erythrocytic stage of chloroquine-resistant Plasmodium berghei ANKA infected in BALB/c mouse; settings: read-out: Ratio LD50/ED50
Procedure, shortened: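 TI = LD50/ED50. LD50 was taken from BALB/c mice dosed ip at 50-1000 mg/kg and observed for 7 days. ED50 came from the P. berghei ANKA four-day suppressive test with ip dosing.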

[4] = test system: Mus musculus; assay: Toxicity in BALB/c mouse assessed as mortality at 500 mg/kg, ip measured up to 7 days; type: organism-based; settings: in vivo, 168 h
Procedure, shortened: (§1)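 For the LD50 test, BALB/c mice were given single ip doses of 50, 100, 200, 500, 600, 800 or 1000 mg/kg BW and observed for mortality over 7 days.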

[5] = Toxicity in ip dosed BALB/c mouse assessed as mortality measured up to7 days; type: organism-based; settings: in vivo; procedure, shortened: as §1
[6] = test system: Plasmodium berghei; assay: Antiplasmodial activity against erythrocytic stage of chloroquine-resistant Plasmodium berghei ANKA infected in BALB/c mouse assessed as inhibition of parasitemia at 5 mg/kg/day, ip administered 3 hrs post infection for 4 days by Giemsa staining based microscopic assay relative to control; type: functional
Procedure, shortened: (§2)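 Peters' four-day suppressive test. Male naïve BALB/c mice, 25 ± 5 g, 4-5 weeks old, 5 per group, were infected ip on day 0 with 2x10^7 P. berghei ANKA parasitized erythrocytes. Dosing was ip from 2 mg/ml stocks in 10% DMSO, first given 1-3 h post-infection and repeated on days 1-3. Saline went to controls. On day 4, parasitemia was counted on Giemsa tail smears and activity = 100 − (treated/control mean parasitemia)×100.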

[7] = test system: Mus musculus; assay: Toxicity in BALB/c mouse infected with erythrocytic stage of chloroquine-resistant Plasmodium berghei ANKA assessed as weight loss at 0.1 to 10 mg/kg/day, ip administered 3 hrs post infection for 4 days; type: organism-based; settings: in vivo
[8] = test system: Plasmodium berghei; assay: Antiplasmodial activity against erythrocytic stage of chloroquine-resistant Plasmodium berghei ANKA infected in BALB/c mouse assessed as inhibition of parasitemia at 0.1 mg/kg/day, ip administered 3 hrs post infection for 4 days by Giemsa staining based microscopic assay relative to control; type: functional; procedure, shortened: as §2
[9] = test system: Plasmodium berghei; assay: Antiplasmodial activity against erythrocytic stage of chloroquine-resistant Plasmodium berghei ANKA infected in ip dosed BALB/c mouse assessed as increase in mouse survival time administered once daily 3 hrs post infection for 4 consecutive days by Giemsa staining based microscopic assay; type: functional, organism-based
Procedure, shortened: (§3)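 BALB/c mice, 5 per group, were infected ip with 2x10^7 P. berghei ANKA parasitized erythrocytes. They were dosed ip at 0.1, 1, 5 or 10 mg/kg/day from 2 mg/ml stocks in 10% DMSO, starting 1-3 h post-infection, once daily on days 0-3. Saline went to controls. Groups were compared by Kaplan-Meier with a log-rank (Mantel-Cox) test.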

[10] = test system: Mus musculus; assay: Toxicity in BALB/c mouse assessed as mortality at 1000 mg/kg, ip measured up to 7 days; type: organism-based; settings: in vivo, 168 h; procedure, shortened: as §1
[11] = test system: Plasmodium berghei; assay: Antiplasmodial activity against erythrocytic stage of chloroquine-resistant Plasmodium berghei ANKA infected in ip dosed BALB/c mouse assessed as reduction in parasitemia administered 3 hrs post infection for 4 days by Giemsa staining based microscopic assay; type: functional; procedure, shortened: as §2
[12] = test system: Plasmodium berghei; assay: Antiplasmodial activity against erythrocytic stage of chloroquine-resistant Plasmodium berghei ANKA infected in BALB/c mouse assessed as inhibition of parasitemia at 1 mg/kg/day, ip administered 3 hrs post infection for 4 days by Giemsa staining based microscopic assay relative to control; type: functional; procedure, shortened: as §2
[13] = test system: Plasmodium berghei; assay: Antiplasmodial activity against erythrocytic stage of chloroquine-resistant Plasmodium berghei ANKA infected in BALB/c mouse assessed as inhibition of parasitemia at 10 mg/kg/day, ip administered 3 hrs post infection for 4 days by Giemsa staining based microscopic assay relative to control; type: functional; procedure, shortened: as §2
[14] = test system: Plasmodium berghei; assay: Antiplasmodial activity against erythrocytic stage of chloroquine-resistant Plasmodium berghei ANKA infected in BALB/c mouse assessed as mean survival time at 0.1 to 10 mg/kg/day, ip administered 1 to 3 hrs post infection qd measured on day 4 post last dose by giemsa staining-based microscopic analysis; type: functional, organism-based; procedure, shortened: as §3

Question: With `Fc1ccc(Nc2ccnc3cc(Cl)ccc23)c(F)c1` as the compound, how does the IC50 [1] read?
Answer: 0.045 µg/mL (≈ 0.155 µM)

Question: And the CC50 at 72 h [2]?
Answer: > 100 µg/mL

Question: With `Cc1ccc(C)c(Nc2ccnc3cc(Cl)ccc23)c1` as the compound, how does the IC50 [1] read?
Answer: 0.46 µg/mL (≈ 1.63 µM)

Question: And the CC50 at 72 h [2]?
Answer: > 100 µg/mL

Question: With `Fc1ccc(Nc2ccnc3cc(Cl)ccc23)c(Cl)c1` as the compound, how does the IC50 [1] read?
Answer: 0.065 µg/mL (≈ 0.212 µM)

Question: And the CC50 at 72 h [2]?
Answer: > 100 µg/mL

Question: With `COc1ccc(OC)c(Nc2ccnc3cc(Cl)ccc23)c1` as the compound, how does the selectivity ratio [3] read?
Answer: 359

Question: And the IC50 [1]?
Answer: 0.022 µg/mL (≈ 0.0699 µM)

Question: What about the Activity [4] of the same compound?
Answer: Non-Toxic

Question: What about the CC50 at 72 h [2] of the same compound?
Answer: > 100 µg/mL

Question: And the LD50 at 7 days [5]?
Answer: 800 mg/kg

Question: What about the inhibition in vivo at 5 mg/kg/day [6] of the same compound?
Answer: 58.1%

Question: And the Activity [7]?
Answer: Non-Toxic

Question: And the inhibition in vivo at 0.1 mg/kg/day [8]?
Answer: 12%

Question: What about the Activity [9] of the same compound?
Answer: Dose-dependent effect

Question: And the Activity [10]?
Answer: Toxic

Question: And the ED50 [11]?
Answer: 2.23 mg/kg

Question: What about the inhibition in vivo at 1 mg/kg/day [12] of the same compound?
Answer: 21.7%

Question: What about the inhibition in vivo at 10 mg/kg/day [13] of the same compound?
Answer: 93.4%

Question: What about the Activity [14] of the same compound?
Answer: Active

Question: Which IC50 [1] does the source give for `COc1cc(Nc2ccnc3cc(Cl)ccc23)cc(OC)c1OC` here?
Answer: 0.64 µg/mL (≈ 1.86 µM)

Question: And the CC50 at 72 h [2]?
Answer: > 100 µg/mL

Question: What does the source list for `Fc1ccc(Nc2ccnc3cc(Cl)ccc23)cc1`?
Answer: selectivity ratio [3]: 388; IC50 [1]: 0.029 µg/mL (≈ 0.106 µM); Activity [4]: Non-Toxic; CC50 at 72 h [2]: > 100 µg/mL; LD50 at 7 days [5]: 800 mg/kg; inhibition in vivo at 5 mg/kg/day [6]: 54.2%; Activity [7]: Non-Toxic; inhibition in vivo at 0.1 mg/kg/day [8]: 21.6%; Activity [9]: Dose-dependent effect; Activity [10]: Toxic; ED50 [11]: 2.06 mg/kg; inhibition in vivo at 1 mg/kg/day [12]: 32%; inhibition in vivo at 10 mg/kg/day [13]: 79.1%; Activity [14]: Active

Question: Which results are given for `Cc1ccc(Nc2ccnc3cc(Cl)ccc23)c(C)c1`?
Answer: IC50 [1]: 0.4 µg/mL (≈ 1.41 µM); CC50 at 72 h [2]: > 100 µg/mL

Question: With `Fc1cccc(Nc2ccnc3cc(Cl)ccc23)c1` as the compound, how does the IC50 [1] read?
Answer: 0.098 µg/mL (≈ 0.359 µM)

Question: And the CC50 at 72 h [2]?
Answer: > 100 µg/mL

Question: What does the source list for `Cc1cccc(C)c1Nc1ccnc2cc(Cl)ccc12`?
Answer: IC50 [1]: 0.046 µg/mL (≈ 0.163 µM); CC50 at 72 h [2]: > 100 µg/mL

Question: Which IC50 [1] does the source give for `Fc1ccc(Nc2ccnc3cc(Cl)ccc23)cc1Cl` here?
Answer: 1.9 µg/mL (≈ 6.19 µM)

Question: And the CC50 at 72 h [2]?
Answer: > 100 µg/mL

Question: What does the source list for `Clc1ccc2c(Nc3ccccc3Br)ccnc2c1`?
Answer: IC50 [1]: 0.17 µg/mL (≈ 0.51 µM); CC50 at 72 h [2]: > 100 µg/mL

Question: For `CCN(CC)Cc1cc(Nc2ccnc3cc(Cl)ccc23)ccc1O` [AMODIAQUINE], which inhibition in vivo at 5 mg/kg/day [6] is on record?
Answer: 67.1%

Question: What about the inhibition in vivo at 0.1 mg/kg/day [8] of the same compound?
Answer: 28%

Question: And the ED50 [11]?
Answer: 1.19 mg/kg

Question: What about the inhibition in vivo at 1 mg/kg/day [12] of the same compound?
Answer: 48.2%

Question: What about the inhibition in vivo at 10 mg/kg/day [13] of the same compound?
Answer: 94.1%

Question: Which results are given for `Cc1cccc(Nc2ccnc3cc(Cl)ccc23)c1C`?
Answer: IC50 [1]: 0.036 µg/mL (≈ 0.127 µM); CC50 at 72 h [2]: > 100 µg/mL

Question: Which IC50 [1] does the source give for `Clc1ccc(Nc2ccnc3cc(Cl)ccc23)c(Cl)c1` here?
Answer: 0.76 µg/mL (≈ 2.35 µM)

Question: What about the CC50 at 72 h [2] of the same compound?
Answer: > 100 µg/mL

Question: What does the source list for `Clc1ccc(Cl)c(Nc2ccnc3cc(Cl)ccc23)c1`?
Answer: IC50 [1]: 0.056 µg/mL (≈ 0.173 µM); CC50 at 72 h [2]: > 100 µg/mL

Question: For `Cc1cc(F)ccc1Nc1ccnc2cc(Cl)ccc12`, which IC50 [1] is on record?
Answer: 0.076 µg/mL (≈ 0.265 µM)

Question: What about the CC50 at 72 h [2] of the same compound?
Answer: > 100 µg/mL

Question: Which IC50 [1] does the source give for `Cc1ccc(Nc2ccnc3cc(Cl)ccc23)cc1C` here?
Answer: 0.16 µg/mL (≈ 0.566 µM)

Question: And the CC50 at 72 h [2]?
Answer: > 100 µg/mL
